Reference: publication PMC4258470 (Journal of molecular biology, 2014)

Assays:
[1] = tested on: pRb acetylation in BJ cells; experiment: In-cell pRb acetylation assay; assay type: cell-based, human; conditions: retroviral transduction, vs control vector (BP)
Summary of the method: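 Human BJ foreskin fibroblasts (DMEM, 10% calf serum) stably transduced with LXSN control vector or E7 retrovirus and selected in 600 μg/ml G418. Lysed by sonication in NETN containing butyrate, TSA, phosphatase and protease inhibitors. Anti-pRb IP from 0.8–1.0 mg extract, SDS-PAGE, blots probed for acetyl-lysine and pRb, ECL. Background-corrected AcK/pRb band ratio normalised to vector, mean of two independent experiments.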

[2] = tested on: pRb in BJ cells; experiment: pRb level by Western blot, BJ cells; assay type: cell-based, human; conditions: retroviral transduction, vs control vector (BP); lysates and IP
Summary of the method: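 Human BJ fibroblasts (DMEM, 10% calf serum) retrovirally transduced with LXSN control vector or E7 and G418-selected (600 μg/ml). Sonicated in NETN buffer with phosphatase, deacetylase and protease inhibitors. Both lysates and anti-pRb immunoprecipitates (0.8–1.0 mg extract) resolved on 7–8% SDS-PAGE and Western blotted with anti-pRb, ECL detection.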

[3] = tested on: pRb acetylation in MEF cells; experiment: In-cell pRb acetylation assay, MEF cells; assay type: cell-based, mouse; conditions: for pRb acetylation, MEF cells before Cre treatment: floxed CBP/p300 MEF, prior to Cre
Summary of the method: (§1)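 Primary mouse embryonic fibroblasts homozygous for floxed CBP and p300 alleles, grown in DMEM with 10% calf serum, stably transduced with LXSN-E7 retrovirus and selected in 600 μg/ml G418. Lysed in NETN with inhibitors. pRb immunoprecipitated from 0.8–1.0 mg extract, 7–8% SDS-PAGE, PVDF blots probed with anti-pRb or anti-acetyl-lysine, ECL.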

[4] = tested on: pRb in MEF cells; experiment: pRb level by Western blot, MEF cells; assay type: cell-based, mouse; conditions: floxed CBP/p300 MEF, prior to Cre
Summary of the method: as §1

[5] = molecular target: p300 TAZ1 domain; conditions: read-out: affinity measured by sedimentation equilibrium for p300 TAZ1; 4°C; cited from earlier work
[6] = tested on: p53 transcriptional activity; conditions: in cells; cited from earlier work
[7] = tested on: N-terminal region of p300, encompassing the TAZ1 (or CH1) domain; conditions: buffer containing 2.5 mM EDTA; cited from earlier work
[8] = tested on: p130; conditions: in vitro; cited from earlier work
[9] = tested on: cellular transformation; conditions: epithelial cells, E7 alone; cited from earlier work
[10] = tested on: HPV E2 transcriptional activity; conditions: cited from earlier work
[11] = molecular target: T1, TAZ2 domain of CBP (residues 1764–1855) (Mus musculus, UniProt P45481); experiment: Fluorescence anisotropy, competition with ppE7; assay type: binding; conditions: phosphorylated vs non-phosphorylated (Table 1)
T1 sequence (P45481 1764-1855): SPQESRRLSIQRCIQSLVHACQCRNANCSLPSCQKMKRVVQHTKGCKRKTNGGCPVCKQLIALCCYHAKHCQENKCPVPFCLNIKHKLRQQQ

[12] = molecular target: T1, TAZ2 domain of CBP (residues 1764–1855); experiment: 1H-15N HSQC NMR titration of 15N-TAZ2; assay type: binding; conditions: TAZ2 vs TAZ1 of CBP; fluorescence and NMR
[13] = tested on: TAZ2 domain of CBP with pRb-AB; experiment: 1H-15N HSQC NMR of 15N-TAZ2 with E7; assay type: binding, mouse; conditions: 15N-TAZ2:E7:pRb-AB 1:0.25:1; NMR buffer pH 6.8
[14] = tested on: TAZ2 domain of CBP; experiment: In vitro GB1 pulldown, TAZ2; assay type: binding, mouse; conditions: H6GB1 alone as negative control; legend refers to TAZ1 and TAZ2
[15] = molecular target: pocket domain of pRb; conditions: read-out: Kd for pRb; pRb pocket domain (pRb-AB); cited from earlier work

In the case of “E7(1-98): full length high-risk HPV16 E7 (residues 1-98), homodimer”, the “pRb acetylation, BJ cells” value ([1]; listed as E7) is reported as “increased levels of acetylation”, the “pRb acetylation, BJ cells” value ([1]; listed as full-length E7) is reported as “enhanced” and the “pRb acetylation, BJ cells” value ([1]; listed as full-length HPV16 E7) is reported as “Enhanced acetylation of pRb”. The “pRb level, BJ cells” value [2] was “decreased levels of pRb”, the “E7-induced pRb acetylation, MEF cells lacking CBP/p300” value ([3]; Cre-treated MEF cells, listed as full-length HPV16 E7) was “acetylation levels were substantially decreased in CBP/p300^−/− cells” and the “pRb acetylation, MEF cells before Cre treatment” value ([3]; listed as E7) was “increased levels of pRb acetylation”. For the same substance, the “pRb acetylation, MEF cells before Cre treatment” value ([3]; listed as full-length HPV16 E7) was “Enhanced acetylation of pRb”, the “pRb level, MEF cells before Cre treatment” value [4] was “significantly decreased levels of pRb” and the Kd [5] was 900 to 3500 nM. The “inhibition of p53 transcriptional activity” value [6] was “inhibit p53 transcriptional activity in cells”, the “interaction with p300 regions in GST pulldown” value [7] was “interacts most strongly with the N-terminal region of p300, encompassing the TAZ1 (or CH1) domain” and the “enhancement of p300-mediated acetylation of p130” value [8] was “enhances p300-mediated acetylation of the retinoblastoma protein family member p130”. For the same substance, the transformation and immortalization [9] was “sufficient to transform and immortalize epithelial cells, albeit with lower efficiency” and the “repression of HPV E2 transcriptional activity” value [10] was “represses HPV E2 transcriptional activity”.

In the case of “16-E7(1-51): construct containing the disordered CR1 and CR2 domains, residues M1-H51, of HPV16 E7”, the “enhancement of binding to TAZ2 by CKII phosphorylation of Ser31 and Ser32” value [11] is reported as 3 -fold, the “tighter binding to TAZ2 than to TAZ1” value [12] is reported as ~ 1000 -fold and the “ternary complex (TAZ2:E7:pRb-AB) formation by NMR” value [13] is reported as “unable to support ternary complex formation”. The “pRb acetylation, BJ cells” value [1] was “comparable to control cells” and the “pRb level, BJ cells” value [2] was “comparable to control cells”.

For “p53(13-61): p53 residues 13-61, positive control”, the “pulldown signal vs H6GB1 background” value [14] was “bind significantly above the background signal”.

With “STAT1(710-750): STAT1 residues 710-750, positive control (SEVHPSRLQTTDNLLPMSPEEFDEVSRIVGSVEFDSMMNTV)” the “pulldown signal vs H6GB1 background” value [14] was “bind significantly above the background signal”.

For “pp16-E7(1-51): HPV16 E7(1-51) phosphorylated by casein kinase II (CKII) at serines 31 and 32”, the Kd [15] is listed as 2 nM.
